Source: PubChem BioAssay AID488910 (Broad Institute, 2010)
In all, about 20,000 compounds went through this assay and about 25 (0.1%) were called active.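 Rule for the calls: active = mean replicate protection from cytokine-induced ATP loss at least 50% and at least 75% of replicates each reaching 50%; inconclusive = meets only one of the two criteria, mean or replicate share; inactive = fails both the mean and replicate share criteria.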 The sample as a whole holds a higher share of actives than the screen did.

Test: preservation of ATP in cytokine-treated beta cells – cell-based, ATP luminescence, single point, primary screen (AID 488910)
Details: INS-1E cytokine-induced death, 48 h, at 10 µM, stronger effect = higher value, normalised: neutral wells 0, positive control 100
How it was run: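 Assay system: INS-1E rat insulinoma cells. Amount: 8000 cells per well. Medium: phenol-red-free RPMI with 5% fetal bovine serum. Reagent: IL-1β, TNF-α and IFN-γ cytokine mix. Doses: one compound concentration, pin transfer. Schedule: 48 h co-treatment, 10 min post-lysis read. Detection: CellTiter-Glo luminescence measuring cellular ATP.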

SMILES	protection from cytokine-induced ATP loss
COc1ccc(S(=O)(=O)Nc2ccc3c(c2)CC(=O)N([C@H](C)CO)C[C@@H](C)[C@@H](CN(C)C(=O)Nc2cccc4ccccc24)O3)cc1	0.838% (inactive)
CC(C)NC(=O)Nc1ccc2c(c1)C(=O)N([C@@H](C)CO)C[C@@H](C)[C@H](CN(C)C(=O)NC1CCCCC1)O2	4.32% (inactive)
Cc1ccc(S(=O)(=O)N(C)C[C@H]2Oc3ccc(NC(=O)CCCCCC(=O)Nc4ccccc4N)cc3C(=O)N([C@H](C)CO)C[C@H]2C)cc1	-6.48% (inactive)
Cc1ccc(S(=O)(=O)Nc2ccc3c(c2)CC(=O)N([C@H](C)CO)C[C@@H](C)[C@H](CN(C)S(=O)(=O)c2c(C)noc2C)O3)cc1	3.93% (inactive)
CNC[C@H]1Oc2ccc(NC(=O)C3CCCCC3)cc2C(=O)N([C@H](C)CO)C[C@@H]1C	1.62% (inactive)
O=C(NO)c1cccc(C(=O)N/N=C/c2c(F)c(F)c(F)c(F)c2F)c1	-2.52% (inactive)
C[C@@H]1CN([C@H](C)CO)C(=O)c2cc(NS(=O)(=O)c3ccccc3)ccc2O[C@H]1CN(C)S(=O)(=O)c1ccc(Cl)cc1	-7.86% (inactive)
Cc1noc(C)c1NC(=O)Nc1cccc2c1O[C@H](CN(C)C(=O)Nc1ccccc1)[C@@H](C)CN([C@H](C)CO)C2=O	6.69% (inactive)
Cc1ccc(S(=O)(=O)Nc2cccc3c2O[C@@H](CN(C)S(=O)(=O)c2cccs2)[C@@H](C)CN([C@@H](C)CO)C3=O)cc1	-0.391% (inactive)
CC(C)NC(=O)N(C)C[C@H]1Oc2c(NC(=O)C3CCCCC3)cccc2C(=O)N([C@@H](C)CO)C[C@H]1C	10.6% (inactive)
C[C@@H]1CN([C@H](C)CO)C(=O)Cc2cc(NC(=O)C3CCCCC3)ccc2O[C@@H]1CN(C)Cc1ccc(C(F)(F)F)cc1	-23.1% (inactive)
C[C@H](CO)N1C[C@H](C)[C@@H](CN(C)S(=O)(=O)c2ccccc2)Oc2c(NC(=O)c3ccc(-c4nccs4)cc3)cccc2C1=O	5.11% (inactive)
C[C@@H]1CN([C@@H](C)CO)C(=O)c2cc(NC(=O)CCCN(C)C)ccc2O[C@H]1CN(C)Cc1ccccc1	-3.08% (inactive)
C[C@H](CO)N1C[C@H](C)[C@@H](CN(C)Cc2ccc(C(=O)Nc3ccccc3N)cc2)Oc2c(NC(=O)C3CC3)cccc2C1=O	-6.93% (inactive)
COc1ccc(CN(C)C[C@H]2Oc3c(NS(=O)(=O)c4ccccc4)cccc3C(=O)N([C@@H](C)CO)C[C@H]2C)cc1	2.69% (inactive)
Cc1ccc(S(=O)(=O)Nc2ccc3c(c2)C(=O)N([C@@H](C)CO)C[C@@H](C)[C@H](CN(C)CC2CC2)O3)cc1	-3.86% (inactive)
C[C@H]1CN([C@@H](C)CO)C(=O)Cc2cc(NC(=O)Nc3ccc(F)cc3)ccc2O[C@H]1CN(C)S(=O)(=O)c1ccc(F)cc1	-1.52% (inactive)
C[C@H](CO)N1C[C@H](C)[C@H](CN(C)CC2CC2)Oc2ccc(NC(=O)CCN3CCOCC3)cc2C1=O	-6.34% (inactive)
C[C@H](CO)N1C[C@H](C)[C@H](CN(C)Cc2ccccc2)Oc2ccc(NC(=O)Cc3ccccc3)cc2C1=O	0.0546% (inactive)

SMILES	protection from cytokine-induced ATP loss
C[C@H]1CN([C@@H](C)CO)C(=O)Cc2cc(NC(=O)Nc3ccc(F)cc3)ccc2O[C@H]1CN(C)C(=O)Nc1ccc(C(F)(F)F)cc1	-14.8% (inactive)
CC(C)NC(=O)Nc1ccc2c(c1)C(=O)N([C@@H](C)CO)C[C@@H](C)[C@H](CN(C)Cc1ccc(-c3ccccc3)cc1)O2	-8.83% (inactive)
C[C@H](CO)N1C[C@H](C)[C@H](CN(C)Cc2ccc(Oc3ccccc3)cc2)Oc2c(NC(=O)CCCCCC(=O)Nc3ccccc3N)cccc2C1=O	-9.83% (inactive)
COc1ccc(NC(=O)Nc2cccc3c2O[C@H](CN(C)S(=O)(=O)c2ccc(F)cc2)[C@H](C)CN([C@H](C)CO)C3=O)cc1	-2.75% (inactive)
C[C@H]1CN([C@@H](C)CO)C(=O)c2cccc(NC(=O)Nc3ccc(C(F)(F)F)cc3)c2O[C@@H]1CN(C)Cc1ccccc1	-19.3% (inactive)
C[C@@H]1CN([C@@H](C)CO)C(=O)c2cc(NC(=O)Nc3cccc4ccccc34)ccc2O[C@@H]1CN(C)C(=O)Nc1cccc2ccccc12	-6.66% (inactive)
Cc1ccc(S(=O)(=O)N(C)C[C@@H]2Oc3c(NS(C)(=O)=O)cccc3C(=O)N([C@@H](C)CO)C[C@H]2C)cc1	-1.18% (inactive)
C[C@H]1CN([C@@H](C)CO)C(=O)Cc2cc(NC(=O)Nc3cccc4ccccc34)ccc2O[C@@H]1CN(C)S(=O)(=O)c1cn(C)cn1	4.42% (inactive)
Cc1noc(C)c1NC(=O)Nc1ccc2c(c1)C(=O)N([C@@H](C)CO)C[C@H](C)[C@H](CN(C)Cc1ccc(-c3ccccc3)cc1)O2	-3.13% (inactive)
C[C@@H]1CN([C@@H](C)CO)C(=O)c2cc(NC(=O)Cn3cnnn3)ccc2O[C@H]1CN(C)Cc1ccc(C(F)(F)F)cc1	-4.67% (inactive)
C[C@@H]1CN([C@@H](C)CO)C(=O)Cc2cc(NS(=O)(=O)c3cccs3)ccc2O[C@@H]1CN(C)S(=O)(=O)c1ccc(F)cc1	4.38% (inactive)
COc1ccc(NC(=O)N(C)C[C@@H]2Oc3c(NS(=O)(=O)c4cn(C)cn4)cccc3C(=O)N([C@H](C)CO)C[C@@H]2C)cc1	-3.57% (inactive)
O=C(O)CCCCCC(=O)N/N=C/c1ccco1	17.1% (inactive)
C[C@H](CO)N1C[C@H](C)[C@@H](CN(C)Cc2ccc(Cl)c(Cl)c2)Oc2ccc(NS(=O)(=O)c3ccccc3)cc2C1=O	-24.5% (inactive)
C[C@@H]1CN([C@H](C)CO)C(=O)c2cccc(NS(=O)(=O)c3ccccc3)c2O[C@@H]1CN(C)Cc1ccc(C(=O)O)cc1	2.31% (inactive)
Cc1ccc(S(=O)(=O)Nc2ccc3c(c2)C(=O)N([C@@H](C)CO)C[C@@H](C)[C@H](CN(C)Cc2ccc(C(=O)O)cc2)O3)cc1	3.07% (inactive)
C[C@H](CO)N1C[C@H](C)[C@@H](CN(C)Cc2ccc3c(c2)OCO3)Oc2c(cccc2N(C)C)C1=O	-11% (inactive)
Cc1ccc(S(=O)(=O)N(C)C[C@@H]2Oc3ccc(N(C)C)cc3C(=O)N([C@@H](C)CO)C[C@H]2C)cc1	-1.09% (inactive)
